pEC50, pIC50: −log10 of the molar value.
How the values were obtained:
[1] = biological target: Glycogen synthase kinase-3 beta (Homo sapiens) (UniProt P49841); test: Inhibition of GSK3-beta at 10 uM
[2] = biological target: Aurora kinase A (Homo sapiens) (UniProt O14965); test: Inhibition of AURKA at 10 uM
[3] = biological target: Serine/threonine-protein kinase PLK1 (Homo sapiens) (UniProt P53350); test: Inhibition of PLK1 at 10 uM
[4] = biological target: Protein-tyrosine kinase 2-beta (Homo sapiens) (UniProt Q14289); test: Inhibition of PTK2B at 10 uM
[5] = Half life in rat at 1 mg/kg, iv; type: ADME, organism-based; parameters: dose 1 mg/kg, route intravenous; conditions: in vivo
How it was run: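 Rats were given a single intravenous dose of 1 mg/kg. Half-life is reported in min, together with clearance (mL/h/kg).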

[6] = biological target: Tyrosine-protein kinase JAK1 (Homo sapiens) (UniProt P23458); test: Inhibition of JAK1 at 10 uM
[7] = biological target: Cyclin-dependent kinase 5/CDK5 activator 1 (Homo sapiens) (UniProt Q00535+Q15078); test: Inhibition of CDK5/P25 at 10 uM; type: protein-complex assay
[8] = biological target: Serine/threonine-protein kinase PLK2 (Homo sapiens) (UniProt Q9NYY3); test: Inhibition of PLK2 at 10 uM
[9] = Apparent permeability from apical to basolateral side of MDCK2 cells at 5 uM after 120 mins by LC/MS/MS method; type: ADME, cell-based, Canis lupus familiaris, MDCK-II; conditions: dog, MDCK
[10] = biological target: Proto-oncogene tyrosine-protein kinase receptor Ret (Homo sapiens) (UniProt P07949); test: Inhibition of RET at 10 uM
[11] = biological target: Platelet-derived growth factor receptor alpha (Homo sapiens) (UniProt P16234); test: Inhibition of PDGFRA at 10 uM
Cortical neurone = test: Neuroprotective activity in human cerebral cortical neurons assessed as reversal of amyloid beta-induced neuronal damage after 2 to 3 days; type: functional
How it was run: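 Human cortical neurons were exposed to amyloid-β in a neurotoxicity assay. Neuroprotection by the inhibitor was expressed as an EC50.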

[12] = biological target: Macrophage colony-stimulating factor 1 receptor (Homo sapiens) (UniProt P07333); test: Inhibition of CSF1R at 10 uM
[13] = biological target: cAMP-dependent protein kinase catalytic subunit alpha (Homo sapiens) (UniProt P17612); test: Inhibition of PRKACA at 10 uM
[14] = biological target: RAC-alpha serine/threonine-protein kinase (Homo sapiens) (UniProt P31749); test: Inhibition of AKT1 at 10 uM
[15] = biological target: Cyclin-dependent kinase 1/cyclin B1 (Homo sapiens) (UniProt P06493+P14635); test: Inhibition of CDK1/Cyclin B1 at 10 uM; type: protein-complex assay
[16] = Oxidative metabolic stability in mouse liver microsomes assessed as compound remaining at 1 uM after 30 mins; type: ADME, Microsome; conditions: read-out: Stability
How it was run: (§1)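 Test compound was incubated with mouse, rat or human liver microsomes for 30 min. The read-out is percent of parent compound remaining.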

[17] = Oxidative metabolic stability in human liver microsomes assessed as compound remaining at 1 uM after 30 mins; type: ADME, Microsome; conditions: read-out: Stability; how it was run: as §1
MDR1 = test: Efflux ratio of permeability across MDCK2 expressing MDR1 at 5 uM after 120 mins by LC/MS/MS method; type: ADME, Canis lupus familiaris, MDCK-II; conditions: dog, MDCK-MDR1
[18] = biological target: Mitogen-activated protein kinase 8 (Homo sapiens, UniProt P45983); test: Inhibition of recombinant JNK1 using ser73 of c-jun as substrate preincubated for 15 mins measured after 60 mins by TR-FRET assay
How it was run: (§2)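 Recombinant JNK enzyme assay run at 10 µM ATP. IC50 values are means of at least three experiments.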

[19] = Ratio of drug level in brain to plasma in mouse at 1 mg/kg, iv; type: ADME, organism-based; parameters: dose 1 mg/kg, route intravenous; conditions: read-out: BPR
How it was run: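 Single intravenous dose of 1 mg/kg in mice. Brain exposure was reported as brain AUC (ng h/mL), together with the brain-to-plasma ratio.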

[20] = biological target: Receptor tyrosine-protein kinase erbB-4 (Homo sapiens) (UniProt Q15303); test: Inhibition of ERBB4 at 10 uM
[21] = biological target: T1, Mitogen-activated protein kinase 1 (Homo sapiens, UniProt P28482); test: Inhibition of ERK2 at 10 uM
[22] = biological target: Mitogen-activated protein kinase 9 (Homo sapiens, UniProt P45984); test: Inhibition of recombinant JNK2 using ser73 of c-jun as substrate preincubated for 15 mins measured after 60 mins by TR-FRET assay; how it was run: as §2
[23] = biological target: Serine/threonine-protein kinase 3 (Homo sapiens) (UniProt Q13188); test: Inhibition of STK3 at 10 uM
[24] = biological target: Serine/threonine-protein kinase PAK 4 (Homo sapiens) (UniProt O96013); test: Inhibition of PAK4 at 10 uM
[25] = Oxidative metabolic stability in rat liver microsomes assessed as compound remaining at 1 uM after 30 mins; type: ADME, Microsome; conditions: read-out: Stability; how it was run: as §1
[26] = biological target: T1, Mitogen-activated protein kinase 1; test: Inhibition of recombinant ERK2 using Ser383 of Elk-1 as substrate preincubated for 15 mins measured after 60 mins by TR-FRET assay
[27] = biological target: Receptor-type tyrosine-protein kinase FLT3 (Homo sapiens) (UniProt P36888); test: Inhibition of FLT3 at 10 uM
[28] = biological target: Serine/threonine-protein kinase MARK2 (Homo sapiens) (UniProt Q7KZI7); test: Inhibition of MARK2 at 10 uM
[29] = biological target: T2, Mitogen-activated protein kinase 10 (Homo sapiens, UniProt P53779); test: Inhibition of JNK3 at 10 uM using 100 uM of ATP
[30] = biological target: Dual specificity protein kinase CLK1 (Homo sapiens) (UniProt P49759); test: Inhibition of CLK1 at 10 uM
[31] = biological target: Rho-associated protein kinase 2 (Homo sapiens) (UniProt O75116); test: Inhibition of ROCK2 at 10 uM
[32] = biological target: Serine/threonine-protein kinase PLK3 (Homo sapiens) (UniProt Q9H4B4); test: Inhibition of PLK3 at 10 uM
[33] = biological target: Cyclin-dependent kinase 2/cyclin A (Homo sapiens) (UniProt P24941+P20248+P78396); test: Inhibition of CDK2/Cyclin A at 10 uM; type: protein-complex assay
[34] = biological target: Receptor-interacting serine/threonine-protein kinase 2 (Homo sapiens) (UniProt O43353); test: Inhibition of RIPK2 at 10 uM
[35] = AUC in mouse brain at 1 mg/kg, iv; type: ADME, organism-based; parameters: dose 1 mg/kg, route intravenous
How it was run: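 Mice were dosed intravenously at 1 mg/kg. Brain exposure was expressed as AUC (ng h/mL) alongside the brain/plasma ratio.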

[36] = biological target: Insulin receptor (Homo sapiens) (UniProt P06213); test: Inhibition of INSR at 10 uM
[37] = biological target: Tyrosine-protein kinase ABL1 (Homo sapiens) (UniProt P00519); test: Inhibition of Abl1 at 10 uM
[38] = system: RAF proto-oncogene serine/threonine-protein kinase (Homo sapiens), P04049 [Y340D,Y341D]; test: Inhibition of c-Raf Y340D Y341D mutant at 10 uM using 100 uM of ATP
Rattus norvegicus [39] = test: Oral bioavailability in rat at 2 mg/kg; type: ADME, organism-based; conditions: in vivo
How it was run: (§3)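 Rats received an oral dose of 2 mg/kg. Plasma AUC is reported in nmol h/mL. Oral bioavailability (F%) was calculated against a 1 mg/kg intravenous dose.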

[40] = biological target: Serine/threonine-protein kinase Chk1 (Homo sapiens) (UniProt O14757); test: Inhibition of CHEK1 at 10 uM
[41] = biological target: T2, Mitogen-activated protein kinase 10; test: Inhibition of recombinant JNK3 using ser73 of c-jun as substrate preincubated for 15 mins measured after 60 mins by TR-FRET assay; how it was run: as §2
[42] = biological target: Leucine-rich repeat serine/threonine-protein kinase 2 (Homo sapiens) (UniProt Q5S007); test: Inhibition of LRRK2 at 10 uM
[43] = biological target: PI3-kinase p110-alpha/p85-alpha (Homo sapiens) (UniProt P27986+P42336); test: Inhibition of PIK3CA/PIK3R1 at 10 uM; type: protein-complex assay
[44] = biological target: Tyrosine-protein kinase Lck (Homo sapiens) (UniProt P06239); test: Inhibition of LCK at 10 uM
[45] = biological target: Dual specificity tyrosine-phosphorylation-regulated kinase 1B (Homo sapiens) (UniProt Q9Y463); test: Inhibition of DYRK1B at 10 uM
[46] = biological target: Mitogen-activated protein kinase 14 (Homo sapiens, UniProt Q16539); test: Inhibition of recombinant p38alpha Thr69/71 of ATF-2 as substrate preincubated for 15 mins measured after 60 mins by TR-FRET assay
[47] = biological target: Calcium/calmodulin-dependent protein kinase type II subunit alpha (Homo sapiens) (UniProt Q9UQM7); test: Inhibition of CAMK2A at 10 uM
Rattus norvegicus [48] = test: AUC in rat at 2 mg/kg, po; type: ADME, organism-based, Plasma; parameters: dose 2 mg/kg, route oral; conditions: in vivo; how it was run: as §3
[49] = biological target: Protein kinase C beta type (Homo sapiens) (UniProt P05771); test: Inhibition of PRKCB1 at 10 uM
[50] = biological target: Tyrosine-protein kinase SYK (Homo sapiens) (UniProt P43405); test: Inhibition of SYK at 10 uM

T2 sequence (P53779 whole entry): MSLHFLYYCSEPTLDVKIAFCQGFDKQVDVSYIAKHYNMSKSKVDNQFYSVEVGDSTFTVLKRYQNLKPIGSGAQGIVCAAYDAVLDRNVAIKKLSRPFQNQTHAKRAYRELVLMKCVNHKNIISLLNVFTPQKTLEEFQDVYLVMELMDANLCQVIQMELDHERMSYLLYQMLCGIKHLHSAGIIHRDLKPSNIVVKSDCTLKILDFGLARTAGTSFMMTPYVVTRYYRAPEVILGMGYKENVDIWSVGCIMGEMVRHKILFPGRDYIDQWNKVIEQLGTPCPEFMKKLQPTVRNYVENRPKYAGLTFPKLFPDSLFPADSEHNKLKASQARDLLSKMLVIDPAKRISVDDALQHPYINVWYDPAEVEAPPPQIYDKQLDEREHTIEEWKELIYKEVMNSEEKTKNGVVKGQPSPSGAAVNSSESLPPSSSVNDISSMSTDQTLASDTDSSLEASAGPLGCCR
T1 sequence (P28482 whole entry): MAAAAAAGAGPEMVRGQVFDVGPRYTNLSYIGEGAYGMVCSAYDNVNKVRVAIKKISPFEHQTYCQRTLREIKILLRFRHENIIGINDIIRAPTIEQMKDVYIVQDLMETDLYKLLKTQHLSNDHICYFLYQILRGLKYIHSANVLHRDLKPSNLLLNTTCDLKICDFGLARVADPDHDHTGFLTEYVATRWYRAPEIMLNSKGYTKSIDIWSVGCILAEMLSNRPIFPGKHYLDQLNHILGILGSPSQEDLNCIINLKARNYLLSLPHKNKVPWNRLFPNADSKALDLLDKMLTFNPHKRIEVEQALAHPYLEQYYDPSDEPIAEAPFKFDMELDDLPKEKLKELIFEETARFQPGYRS
Sequence of Cyclin-dependent kinase 5/CDK5 activator 1 (Homo sapiens) (Q00535 whole entry): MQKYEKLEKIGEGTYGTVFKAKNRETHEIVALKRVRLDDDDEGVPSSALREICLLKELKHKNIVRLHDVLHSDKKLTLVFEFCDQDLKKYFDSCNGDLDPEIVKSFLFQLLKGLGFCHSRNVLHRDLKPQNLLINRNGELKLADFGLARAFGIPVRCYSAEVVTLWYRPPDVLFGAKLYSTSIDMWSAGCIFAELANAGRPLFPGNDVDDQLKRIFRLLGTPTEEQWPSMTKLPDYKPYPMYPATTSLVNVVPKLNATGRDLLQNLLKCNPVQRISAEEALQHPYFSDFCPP
Sequence of Cyclin-dependent kinase 5/CDK5 activator 1 (Homo sapiens) (Q15078 99-307 partner limits assumed): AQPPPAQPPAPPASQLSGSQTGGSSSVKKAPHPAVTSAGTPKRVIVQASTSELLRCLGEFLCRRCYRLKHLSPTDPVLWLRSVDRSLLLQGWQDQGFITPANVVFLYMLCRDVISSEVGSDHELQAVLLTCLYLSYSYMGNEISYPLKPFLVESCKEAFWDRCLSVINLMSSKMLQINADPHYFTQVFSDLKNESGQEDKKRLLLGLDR
Sequence of Serine/threonine-protein kinase PLK2 (Homo sapiens) (Q9NYY3 whole entry, looked up): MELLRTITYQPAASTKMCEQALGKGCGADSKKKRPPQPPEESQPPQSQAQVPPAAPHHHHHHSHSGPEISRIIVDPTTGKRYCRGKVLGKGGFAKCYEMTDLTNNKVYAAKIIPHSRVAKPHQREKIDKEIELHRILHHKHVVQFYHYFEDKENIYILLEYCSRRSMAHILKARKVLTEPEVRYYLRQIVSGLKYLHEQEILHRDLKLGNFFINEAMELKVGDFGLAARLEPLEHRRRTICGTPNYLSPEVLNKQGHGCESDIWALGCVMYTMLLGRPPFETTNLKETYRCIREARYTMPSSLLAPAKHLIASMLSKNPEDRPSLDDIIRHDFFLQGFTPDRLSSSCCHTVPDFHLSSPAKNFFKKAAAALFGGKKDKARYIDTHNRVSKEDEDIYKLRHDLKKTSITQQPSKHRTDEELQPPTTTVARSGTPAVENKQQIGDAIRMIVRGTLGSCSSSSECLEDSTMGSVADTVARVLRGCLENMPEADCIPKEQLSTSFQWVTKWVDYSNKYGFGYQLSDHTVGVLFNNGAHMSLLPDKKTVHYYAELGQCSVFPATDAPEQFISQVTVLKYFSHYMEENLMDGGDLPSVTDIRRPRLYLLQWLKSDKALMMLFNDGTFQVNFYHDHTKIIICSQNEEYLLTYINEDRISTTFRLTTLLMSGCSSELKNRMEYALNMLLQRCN
Sequence of Insulin receptor (Homo sapiens) (P06213 28-758 limits assumed): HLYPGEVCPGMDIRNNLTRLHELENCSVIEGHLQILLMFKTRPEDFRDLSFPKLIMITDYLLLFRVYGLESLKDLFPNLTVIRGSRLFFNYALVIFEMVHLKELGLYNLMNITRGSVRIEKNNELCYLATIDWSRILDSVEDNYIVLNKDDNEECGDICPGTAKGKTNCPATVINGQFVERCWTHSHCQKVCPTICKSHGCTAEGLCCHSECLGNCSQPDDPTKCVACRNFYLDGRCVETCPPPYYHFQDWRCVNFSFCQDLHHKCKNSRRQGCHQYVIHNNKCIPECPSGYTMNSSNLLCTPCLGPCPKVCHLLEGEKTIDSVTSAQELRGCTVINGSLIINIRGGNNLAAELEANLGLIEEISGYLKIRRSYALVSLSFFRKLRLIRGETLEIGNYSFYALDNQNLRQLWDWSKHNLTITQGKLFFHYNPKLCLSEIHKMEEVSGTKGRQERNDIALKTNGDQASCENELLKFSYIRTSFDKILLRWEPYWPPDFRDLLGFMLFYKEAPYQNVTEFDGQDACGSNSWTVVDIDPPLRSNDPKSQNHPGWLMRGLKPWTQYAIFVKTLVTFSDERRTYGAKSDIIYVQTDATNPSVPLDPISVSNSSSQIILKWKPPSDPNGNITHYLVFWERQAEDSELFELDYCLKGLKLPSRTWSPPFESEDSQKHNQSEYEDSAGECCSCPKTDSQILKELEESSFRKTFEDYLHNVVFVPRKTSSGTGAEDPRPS
Sequence of Insulin receptor (Homo sapiens) (P06213 763-1382 limits assumed): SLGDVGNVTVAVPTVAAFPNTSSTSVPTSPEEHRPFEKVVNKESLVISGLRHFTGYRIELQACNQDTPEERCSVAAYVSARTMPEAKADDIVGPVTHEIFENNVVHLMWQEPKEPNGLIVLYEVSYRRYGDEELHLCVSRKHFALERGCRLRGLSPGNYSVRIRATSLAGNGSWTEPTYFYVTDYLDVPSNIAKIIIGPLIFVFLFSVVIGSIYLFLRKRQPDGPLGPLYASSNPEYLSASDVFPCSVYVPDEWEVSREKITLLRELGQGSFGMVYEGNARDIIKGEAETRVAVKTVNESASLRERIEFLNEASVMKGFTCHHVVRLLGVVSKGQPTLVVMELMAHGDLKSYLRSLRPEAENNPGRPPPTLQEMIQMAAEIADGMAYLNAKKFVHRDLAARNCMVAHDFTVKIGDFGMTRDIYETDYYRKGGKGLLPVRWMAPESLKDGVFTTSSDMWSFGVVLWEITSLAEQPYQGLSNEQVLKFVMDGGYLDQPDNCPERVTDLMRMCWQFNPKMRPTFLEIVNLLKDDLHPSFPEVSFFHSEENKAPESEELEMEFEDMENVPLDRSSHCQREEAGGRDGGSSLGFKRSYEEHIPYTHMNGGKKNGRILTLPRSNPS
Sequence of Receptor-interacting serine/threonine-protein kinase 2 (Homo sapiens) (O43353 whole entry): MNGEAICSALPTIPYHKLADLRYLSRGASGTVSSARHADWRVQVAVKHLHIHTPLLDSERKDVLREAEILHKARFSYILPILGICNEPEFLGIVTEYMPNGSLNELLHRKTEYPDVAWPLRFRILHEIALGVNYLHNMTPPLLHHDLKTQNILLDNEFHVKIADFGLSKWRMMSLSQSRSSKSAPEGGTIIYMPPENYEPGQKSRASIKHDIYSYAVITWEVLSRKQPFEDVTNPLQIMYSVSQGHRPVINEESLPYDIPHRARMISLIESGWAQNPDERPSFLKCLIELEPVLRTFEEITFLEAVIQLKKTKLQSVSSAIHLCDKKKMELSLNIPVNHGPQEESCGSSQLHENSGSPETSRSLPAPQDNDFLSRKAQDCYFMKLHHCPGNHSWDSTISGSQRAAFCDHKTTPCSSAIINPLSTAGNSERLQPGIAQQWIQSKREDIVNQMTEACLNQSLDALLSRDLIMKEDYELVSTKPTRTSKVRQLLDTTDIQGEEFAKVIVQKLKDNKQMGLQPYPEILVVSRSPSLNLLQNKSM
Sequence of Receptor-type tyrosine-protein kinase FLT3 (Homo sapiens) (P36888 whole entry): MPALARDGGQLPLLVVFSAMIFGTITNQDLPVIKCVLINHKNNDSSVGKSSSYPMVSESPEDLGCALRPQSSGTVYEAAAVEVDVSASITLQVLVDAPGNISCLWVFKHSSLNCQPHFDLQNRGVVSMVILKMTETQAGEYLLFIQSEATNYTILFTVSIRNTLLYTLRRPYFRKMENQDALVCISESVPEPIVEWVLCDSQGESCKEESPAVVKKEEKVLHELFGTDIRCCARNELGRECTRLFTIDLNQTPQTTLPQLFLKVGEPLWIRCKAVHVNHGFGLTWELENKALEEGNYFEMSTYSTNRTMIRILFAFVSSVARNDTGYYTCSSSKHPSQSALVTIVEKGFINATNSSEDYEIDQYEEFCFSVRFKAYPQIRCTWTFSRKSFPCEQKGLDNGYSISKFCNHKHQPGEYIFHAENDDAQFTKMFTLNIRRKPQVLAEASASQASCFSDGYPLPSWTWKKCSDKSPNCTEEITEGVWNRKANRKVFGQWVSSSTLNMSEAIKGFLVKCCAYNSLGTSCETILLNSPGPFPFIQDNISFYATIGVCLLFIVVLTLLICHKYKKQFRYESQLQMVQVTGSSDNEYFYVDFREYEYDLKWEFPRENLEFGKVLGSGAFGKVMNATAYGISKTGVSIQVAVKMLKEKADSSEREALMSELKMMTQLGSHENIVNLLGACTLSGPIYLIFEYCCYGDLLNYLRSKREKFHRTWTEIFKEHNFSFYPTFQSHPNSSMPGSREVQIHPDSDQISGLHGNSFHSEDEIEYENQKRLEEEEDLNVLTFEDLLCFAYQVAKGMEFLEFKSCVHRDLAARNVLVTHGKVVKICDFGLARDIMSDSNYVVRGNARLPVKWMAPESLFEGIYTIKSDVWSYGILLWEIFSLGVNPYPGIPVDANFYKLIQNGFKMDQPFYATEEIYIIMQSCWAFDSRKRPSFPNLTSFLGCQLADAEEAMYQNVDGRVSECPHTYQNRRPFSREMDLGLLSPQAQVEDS

inhibition [1]: 5%
inhibition [2]: 5%
inhibition [3]: 3%
inhibition [4]: -5%
half-life [5]: 4.6 min
inhibition [6]: 0%
inhibition [7]: 2%
inhibition [8]: 10%
Papp A→B at 2 h, 5 µM [9]: 3.62 ×10⁻⁶ cm/s
inhibition [10]: 4%
inhibition [11]: 0%
inhibition [12]: -2%
inhibition [13]: 0%
inhibition [14]: 2%
inhibition [15]: 1%
remaining at 0.5 h, 1 µM [16]: 58%
remaining at 0.5 h, 1 µM [17]: 67%
efflux ratio at 2 h, 5 µM (MDR1): 0.61
pIC50 [18]: 8.70
Kp [19]: 0.7
inhibition [20]: -2%
inhibition [21]: -2%
pIC50 [22]: 8.30
inhibition [23]: 4%
inhibition [24]: 3%
remaining at 0.5 h, 1 µM [25]: 35%
pIC50 [26]: < 4.30
inhibition [27]: 7%
inhibition [28]: 4%
inhibition [29]: 96%
inhibition [30]: 5%
inhibition [31]: 11%
inhibition [32]: -8%
inhibition [33]: 2%
inhibition [34]: -7%
AUC [35]: 235 ng·h/mL
inhibition [36]: -3%
inhibition [37]: 0%
inhibition [38]: 10%
F (Rattus norvegicus [39]): 34%
inhibition [40]: 10%
pIC50 [41]: 8.05
inhibition [42]: 13%
inhibition [43]: 6%
inhibition [44]: 8%
inhibition [45]: 11%
pIC50 [46]: < 4.30
inhibition [47]: 4%
AUC (Rattus norvegicus [48]): 1310 ng·h/mL
inhibition [49]: 4%
inhibition [50]: 15%
Structure (SMILES): O=C(Cn1c(=O)ccc2cc(C(F)(F)F)ccc21)Nc1scc(Br)c1-c1ncn[nH]1
pEC50 (Cortical neurone): 5.54

From ChEMBL document CHEMBL1821697, “Design and synthesis of brain penetrant selective JNK inhibitors with improved pharmacokinetic properties for the prevention of neurodegeneration” (Bioorg Med Chem Lett, 2011)
